Reference: publication PMC6982535 (Science (New York, N.Y.), 2019)

Experiments:
CNG channels = assay: BL-1249 on CNG channels; format: cell-based; conditions: result in words
TALK-2 = molecular target: T1, TALK-2 (Homo sapiens, UniProt Q96T54); assay: TALK-2 currents in inside-out patches; format: cell-based; conditions: result in words
T1 sequence (Q96T54 1-332): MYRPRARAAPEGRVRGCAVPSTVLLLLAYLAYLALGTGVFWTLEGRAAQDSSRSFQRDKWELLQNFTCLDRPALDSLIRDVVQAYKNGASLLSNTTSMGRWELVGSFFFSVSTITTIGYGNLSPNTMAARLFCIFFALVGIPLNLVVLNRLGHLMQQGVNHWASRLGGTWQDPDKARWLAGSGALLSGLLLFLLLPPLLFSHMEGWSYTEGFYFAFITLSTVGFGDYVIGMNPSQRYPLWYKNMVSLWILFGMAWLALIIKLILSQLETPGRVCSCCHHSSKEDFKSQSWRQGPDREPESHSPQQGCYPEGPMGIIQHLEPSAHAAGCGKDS
In short: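 TALK-2 currents were recorded in inside-out patches from Xenopus oocytes. Fold activation was measured with 50 μM test compound or 1 mM 2-APB, applied at several intracellular pH values.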

Kv3.1 = molecular target: T2, Kv3.1 (Homo sapiens, UniProt P48547); assay: BL-1249 on helix bundle-crossing gated channel Kv3.1; format: cell-based; conditions: result in words
T2 sequence (P48547 1-511): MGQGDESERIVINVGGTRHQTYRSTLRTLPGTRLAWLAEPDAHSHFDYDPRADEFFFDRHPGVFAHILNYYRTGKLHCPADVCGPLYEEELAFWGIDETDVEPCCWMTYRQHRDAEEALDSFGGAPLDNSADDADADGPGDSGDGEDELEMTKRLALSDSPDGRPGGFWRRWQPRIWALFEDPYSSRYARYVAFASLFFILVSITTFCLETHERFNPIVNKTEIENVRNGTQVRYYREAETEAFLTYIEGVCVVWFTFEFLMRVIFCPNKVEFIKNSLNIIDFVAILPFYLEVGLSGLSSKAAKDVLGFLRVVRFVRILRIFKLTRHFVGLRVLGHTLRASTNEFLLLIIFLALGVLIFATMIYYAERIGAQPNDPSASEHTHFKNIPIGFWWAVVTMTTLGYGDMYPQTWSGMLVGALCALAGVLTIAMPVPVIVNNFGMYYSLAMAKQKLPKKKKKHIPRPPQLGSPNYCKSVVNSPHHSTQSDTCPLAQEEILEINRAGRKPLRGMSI

TREK-2 = molecular target: T3, TREK-2 (Homo sapiens, UniProt P57789); assay: Single channel recordings of TREK-2 expressed in HEK293 cells; format: cell-based; conditions: TREK-2 in HEK293 cells
T3 sequence (P57789 1-538): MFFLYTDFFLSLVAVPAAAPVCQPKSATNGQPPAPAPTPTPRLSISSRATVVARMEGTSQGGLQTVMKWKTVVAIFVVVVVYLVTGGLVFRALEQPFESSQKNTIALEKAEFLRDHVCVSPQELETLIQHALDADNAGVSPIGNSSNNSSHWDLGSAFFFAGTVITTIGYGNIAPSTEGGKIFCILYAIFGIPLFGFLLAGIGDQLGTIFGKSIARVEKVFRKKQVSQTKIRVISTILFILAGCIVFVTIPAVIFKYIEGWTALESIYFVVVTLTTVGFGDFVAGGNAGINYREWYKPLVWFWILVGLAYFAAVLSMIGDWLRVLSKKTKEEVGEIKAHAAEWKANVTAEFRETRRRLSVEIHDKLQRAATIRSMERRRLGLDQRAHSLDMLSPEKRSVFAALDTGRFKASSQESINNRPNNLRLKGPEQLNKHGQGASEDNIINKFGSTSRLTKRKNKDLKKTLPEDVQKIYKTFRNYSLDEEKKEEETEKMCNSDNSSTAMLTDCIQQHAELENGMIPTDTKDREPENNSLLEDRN

[1] = acidic tetrazole ring; no reference given; cited from earlier work
TRAAK = molecular target: T4, TRAAK (Homo sapiens, UniProt Q9NYG8); assay: Extended screening of K2P channels with BL-1249: TRAAK; format: cell-based; conditions: result in words
T4 sequence (Q9NYG8 1-393): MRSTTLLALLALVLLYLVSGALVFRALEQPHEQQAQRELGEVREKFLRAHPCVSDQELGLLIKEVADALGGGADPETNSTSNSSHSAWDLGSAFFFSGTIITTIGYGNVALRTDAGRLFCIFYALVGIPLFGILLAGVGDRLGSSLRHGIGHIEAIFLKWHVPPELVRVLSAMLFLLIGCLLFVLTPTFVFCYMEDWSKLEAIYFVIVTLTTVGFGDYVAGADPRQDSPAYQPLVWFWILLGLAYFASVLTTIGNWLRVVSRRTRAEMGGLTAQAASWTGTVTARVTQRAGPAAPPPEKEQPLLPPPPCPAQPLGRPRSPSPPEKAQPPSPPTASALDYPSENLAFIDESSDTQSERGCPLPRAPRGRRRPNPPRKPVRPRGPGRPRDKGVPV

THIK-2 = molecular target: T5, THIK-2 (Homo sapiens, UniProt Q9HB15); assay: Extended screening of K2P channels with BL-1249: THIK-2; format: cell-based; conditions: result in words
T5 sequence (Q9HB15 1-430): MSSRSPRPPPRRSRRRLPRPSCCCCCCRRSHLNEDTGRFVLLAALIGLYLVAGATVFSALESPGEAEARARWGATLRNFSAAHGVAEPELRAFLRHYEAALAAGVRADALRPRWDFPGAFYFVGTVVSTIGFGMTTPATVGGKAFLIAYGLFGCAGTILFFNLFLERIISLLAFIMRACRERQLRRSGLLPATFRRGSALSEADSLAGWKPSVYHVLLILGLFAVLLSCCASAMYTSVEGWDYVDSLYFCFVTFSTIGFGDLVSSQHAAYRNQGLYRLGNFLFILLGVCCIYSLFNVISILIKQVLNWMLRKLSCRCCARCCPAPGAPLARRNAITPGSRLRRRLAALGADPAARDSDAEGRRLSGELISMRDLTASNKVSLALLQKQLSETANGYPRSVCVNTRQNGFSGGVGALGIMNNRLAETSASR

TALK-1 = molecular target: T6, TALK-1 (Homo sapiens, UniProt Q96T55); assay: Extended screening of K2P channels with BL-1249: TALK-1; format: cell-based; conditions: result in words
T6 sequence (Q96T55 1-309): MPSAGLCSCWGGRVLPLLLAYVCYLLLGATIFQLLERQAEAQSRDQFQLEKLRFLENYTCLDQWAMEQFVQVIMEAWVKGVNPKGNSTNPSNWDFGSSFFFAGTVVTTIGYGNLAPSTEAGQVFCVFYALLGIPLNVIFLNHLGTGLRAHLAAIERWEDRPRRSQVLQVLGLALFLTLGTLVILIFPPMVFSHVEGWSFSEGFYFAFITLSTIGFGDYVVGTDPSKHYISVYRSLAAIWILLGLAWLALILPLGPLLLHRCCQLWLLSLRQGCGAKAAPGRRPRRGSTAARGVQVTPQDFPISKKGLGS

activation of TALK-2 (TALK-2; extended screening): potent activation | pH dependence of TALK-2 activation (TALK-2; lowering pHi to 5, 50 μM BL-1249 or 1 mM 2-APB): potency dropped strongly | activation of Kv3.1 (Kv3.1): not activated | single channel amplitude, outward (TREK-2; +100 mV, with BL-1249 (basal 17.7 ± 1.3), n = 7): 21.7 ± 1.4 pA | single channel amplitude, inward (TREK-2; -100 mV, with BL-1249 (basal -29.3 ± 1.5), n = 7): -34.1 ± 1.9 pA | open probability (TREK-2; result in words): increase in open probability | activation of TRAAK (TRAAK): potent activation | activation of THIK-2 (THIK-2): potent activation | activation of TALK-1 (TALK-1): potent activation
SMILES: c1ccc(-c2nn[nH]n2)c(Nc2cccc3c2CCCC3)c1 [BL-1249]
activation of CNG channels (CNG channels): not activated | pKa [1]: around 5
